# Tests used:
# Rattus norvegicus [1] = species on record: Rattus norvegicus; test: Metabolic absorption in rat; format: ADME, organism-based; conditions: in vivo
# In short: (§1)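 Rat pharmacokinetics with blood drawn from both the jugular and portal veins after oral dosing, with IV dosing as reference. Absorption is calculated from portal vein drug levels. Oral bioavailability is calculated from jugular vein levels, each compared with levels after IV administration.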
# [2] = (§2) Oral bioavailability in rat; format: ADME, organism-based; conditions: in vivo; in short: as §1
# Hepatitis C virus [3] = test: Antiviral activity against HCV 1b infected in human Huh-7 cells after 48hrs by luciferase assay; format: functional, organism-based, Hepacivirus hominis; conditions: genotype 1b, Huh-7, 48 h
# In short: (§3)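 Subgenomic (NS3-NS5B) luciferase replicon cells for genotype 1a or 1b. The 1b ET line is stably transfected with a firefly luciferase-ubiquitin-neo replicon carrying cell culture adaptive mutations. Cells are seeded at 5 × 10³/well onto compounds in 1% DMSO final. Luciferase is read after 48 h. EC50 comes from an 11-point, 3-fold dilution curve, as % inhibition versus no-compound control, with a four-parameter logistic fit.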
# Hepatitis C virus [4] = test: Antiviral activity against HCV 1a infected in human Huh-7 cells after 48hrs by luciferase assay; format: functional, organism-based, Hepacivirus hominis; conditions: subtype 1a, Huh-7, 48 h; in short: as §3
# [5] = Inhibition of HCV 1a NS3/4A protease by FRET assay; design: species or system Hepatitis C virus subtype 1a
# In short: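 FRET assay with the genotype 1a NS3/4A protease domain and a fluorogenic peptide substrate. Buffer is 50 mM HEPES, 20% sucrose, 5 mM DTT and 0.05% NP-40. Initial rates are read at ex 490/em 520 nm. IC50 values are means of duplicate or triplicate experiments.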
# Rattus norvegicus [6] = test: as §2; format: ADME, organism-based; conditions: in vivo, BLD = below limit of detection; in short: as §1
Structure (SMILES),Activity (Rattus norvegicus [1]),bioavailability [2],EC50 (Hepatitis C virus [3]),EC50 (Hepatitis C virus [4]),IC50 [5],Activity (Rattus norvegicus [1]; BLD = below limit of detection),F (Rattus norvegicus [6])
O=C(Nc1ccc2c(c1)B(O)OC2)N[C@H]1CCCCC/C=C\[C@@H]2C[C@@]2(C(=O)NS(=O)(=O)C2CC2)NC(=O)C2C[C@@H](OC(=O)N3Cc4cccc(F)c4C3)CN2C1=O (some centres undefined),0.9%,0.5%,3.7 nM,159 nM,0.4 nM,,
O=C(N[C@H]1CCCCC/C=C\[C@@H]2C[C@@]2(C(=O)NS(=O)(=O)C2CC2)NC(=O)C2C[C@@H](OC(=O)N3Cc4cccc(F)c4C3)CN2C1=O)Oc1ccc2c(c1)B(O)OC2 (some centres undefined),,,15 nM,661 nM,1.6 nM,,
O=C(N[C@H]1CCCCC/C=C\[C@@H]2C[C@@]2(C(=O)NS(=O)(=O)C2CC2)NC(=O)C2C[C@@H](OC(=O)N3Cc4cccc(F)c4C3)CN2C1=O)Oc1ccc2c(c1)COB2O (some centres undefined),,,172 nM,3550 nM,2.4 nM,,
O=C(NCc1ccc2c(c1)B(O)OC2)N[C@H]1CCCCC/C=C\[C@@H]2C[C@@]2(C(=O)NS(=O)(=O)C2CC2)NC(=O)C2C[C@@H](OC(=O)N3Cc4cccc(F)c4C3)CN2C1=O (some centres undefined),0.6%,0.7%,0.9 nM,160 nM,0.4 nM,,
O=C(Nc1cc2c(cc1F)COB2O)N[C@H]1CCCCC/C=C\[C@@H]2C[C@@]2(C(=O)NS(=O)(=O)C2CC2)NC(=O)C2C[C@@H](OC(=O)N3Cc4cccc(F)c4C3)CN2C1=O (some centres undefined),,,1.5 nM,35 nM,< 0.2 nM,,
CC1OB(O)c2cc(NC(=O)N[C@H]3CCCCC/C=C\[C@@H]4C[C@@]4(C(=O)NS(=O)(=O)C4CC4)NC(=O)C4C[C@@H](OC(=O)N5Cc6cccc(F)c6C5)CN4C3=O)c(F)cc21 (some centres undefined),,,1.2 nM,20 nM,0.4 nM,,
COc1cnc(O[C@@H]2CC3C(=O)N[C@]4(C(=O)NS(=O)(=O)C5CC5)C[C@H]4/C=C\CCCCC[C@H](NC(=O)Nc4ccc5c(c4)B(O)OC5)C(=O)N3C2)c2cc(Cl)ccc12 (some centres undefined),,,3.9 nM,60.3 nM,0.6 nM,,
COc1cnc(O[C@@H]2CC3C(=O)N[C@]4(C(=O)NS(=O)(=O)C5CC5)C[C@H]4/C=C\CCCCC[C@H](NC(=O)NCc4ccc5c(c4)B(O)OC5)C(=O)N3C2)c2cc(Cl)ccc12 (some centres undefined),,,3.9 nM,50.1 nM,0.4 nM,,
COc1ccc2c(O[C@@H]3CC4C(=O)N[C@]5(C(=O)NS(=O)(=O)C6CC6)C[C@H]5/C=C\CCCCC[C@H](NC(=O)Nc5ccc6c(c5)B(O)OC6)C(=O)N4C3)cc(-c3nc(C(C)C)cs3)nc2c1C (some centres undefined),,,1.2 nM,12.5 nM,5.6 nM,,
COc1ccc2c(O[C@@H]3CC4C(=O)N[C@]5(C(=O)NS(=O)(=O)C6CC6)C[C@H]5/C=C\CCCCC[C@H](NC(=O)NCc5ccc6c(c5)B(O)OC6)C(=O)N4C3)cc(-c3nc(C(C)C)cs3)nc2c1C (some centres undefined),,,0.5 nM,4.2 nM,4.1 nM,BLD,BLD
CC(C)(C)OC(=O)N[C@H]1CCCCC/C=C\[C@@H]2C[C@@]2(C(=O)NS(=O)(=O)C2CC2)NC(=O)[C@@H]2C[C@@H](OC(=O)N3Cc4cccc(F)c4C3)CN2C1=O [DANOPREVIR],17.4%,20%,1.1 nM,1 nM,0.4 nM,,
COc1ccc2c(O[C@@H]3C[C@H]4C(=O)N[C@]5(C(=O)NS(=O)(=O)C6CC6)C[C@H]5/C=C\CCCCN(C)C(=O)[C@@H]4C3)cc(-c3nc(C(C)C)cs3)nc2c1C [SIMEPREVIR],,,1.4 nM,2.3 nM,10 nM,,
